Hep lipid drop – inhibitors of hepatocyte lipid droplet formation, primary screen, imaging, high-throughput imaging, BODIPY stain. inhibition, % at 6.5 µM. actives 0.4% (n = 240,000). AML12 mouse hepatocytes, oleate lipid droplets. AID 1656, 2009;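 active means lipid droplet intensity inhibited by at least 50%, with more than 500 cells counted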
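Material – mouse AML12 hepatocyte cell line, fixed after treatment · Compound dosing – one dose, 6.5 µM compound · Times – compound with oleate, overnight · Measured by – Image-based BODIPY and DAPI two-channel analysis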
L major viab – Leishmania major promastigote growth inhibition, primary screen | Leishmania major promastigotes, resazurin fluorescence viability | inhibition, % at 10 µM | actives 9% (n = 200,000); in the data active means inhibition above about 50%;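 further: promastigotes grown with compound for 44 hours at 28 °C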
T cruzi inh – inhibitors of intracellular T. cruzi growth, primary screen, luminescence, NIH3T3 host cells. actives 1.4% (n = 300,000). T. cruzi beta-gal in NIH3T3, 90 h. inhibition, % (no concentration beside the values);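 active means mean inhibition across valid replicates above about 55%, limit read from the data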;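 further: signal also drops with host cell toxicity which is not excluded here; higher percent means less beta-gal luminescence so fewer parasites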
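compound dosing = single 50 nL compound addition per well in DMSO | material = NIH/3T3 host cells with β-galactosidase reporter T. cruzi | input = 5,000 host fibroblasts per well | timing = ≥90 h infection period, 3 h prior cell attachment | read-out basis = percent inhibition of parasite-derived β-gal signal | detection = GalScreen β-gal luminescence, detergent lysis, 60 min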
Redox H2O2 prof – compounds producing H2O2 with reducing agent – biochemical, NIH compound library profiling, artefact control for MLSCN library redox annotation, primary screen; DTT-dependent redox cycling H2O2, phenol red/HRP absorbance; 100% = 100 µM peroxide control, 0% = buffer; activation, % at 10 µM; actives 0.03% (n = 200,000); AID 878, 2007;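 active means activation of at least 50% relative to the plate's high and low controls in the primary single-dose screen; inactive means activation below 50%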;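 further: compound incubated with DTT at 0.8 mM final as the reducing agent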
MPTP block – mitochondrial permeability transition pore inhibitors, primary screen, biochemical, isolated mouse mitochondria, absorbance | inhibition, % at 10 µM | AID 602449, 2012 | Ca2+ swelling absorbance, 30 min | actives 1.4% (n = 360,000);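 active means inhibition of 50% or more, scaled per plate between neutral and stimulator controls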
Numbers stand for hits; i = inactive; nt = not tested or not shown. Many of the other results were omitted from the sample, so hits are more common in it than they were.

SMILES	Hep lipid drop	L major viab	T cruzi inh	Redox H2O2 prof	MPTP block
COc1ccccc1/C=N/NC(=O)C(=O)Nc1ccccc1OC(F)(F)C(F)F	i	i	i	i	i
Cc1ccc(S(=O)(=O)NCCN(CCNS(=O)(=O)c2ccc(C)cc2)S(C)(=O)=O)cc1	nt	i	i	i	i
CC(=O)OCCCNc1cc(SCc2ccco2)c2nonc2c1[N+](=O)[O-]	i	51	i	i	i
Cc1ccc(N=Nc2c(O)n(CN3CCOCC3)c3ccccc23)cc1	nt	i	i	i	i
CCC(C)NCCCCOc1ccc(C)cc1[N+](=O)[O-] (centres undefined)	nt	88	i	i	i
c1ccc(-c2nnc(-c3c[nH]c4ccccc34)nc2-c2ccccc2)cc1	i	i	i	i	i
O=C(NNc1nc(-c2ccc(Cl)cc2)cs1)c1ccco1	i	58	i	i	i
Cc1ccc(CN2CCN(C/C(Cl)=C/c3ccccc3)CC2CCO)o1 (centres undefined)	i	78	i	i	i
COc1ccccc1OCCN1C(=O)S/C(=C\c2ccco2)C1=O	nt	55	i	i	i
CC(C)c1ccc(C2C3CSCC=C3C(C#N)=C(N)C2(C#N)C#N)cc1 (centres undefined)	i	98	i	i	nt
CCN(CC)CCN(C(=O)c1ccc2c(c1)CCCC2)c1nc2ccc(F)cc2s1	i	i	54.7	i	i
COc1ccc([N+](=O)[O-])cc1N(CC(=O)NCC1CCCO1)S(C)(=O)=O (centres undefined)	i	58	i	i	i
C/C(=N\Nc1ccc([N+](=O)[O-])cc1)c1ccc(N)cc1	i	i	i	i	i
O=c1[nH]c(-c2ccccn2)nc2ccccc12	nt	i	i	i	i
CCN(CC)S(=O)(=O)c1ccc(C(=O)Nc2nnc(-c3ccco3)o2)cc1	i	92	i	i	i
CN(Cc1ccc(Cl)cc1Cl)C(=O)c1cccc(S(=O)(=O)N2CCN(c3ccccc3)CC2)c1	nt	nt	60	nt	i
COCCCNCCOc1ccc(C)cc1[N+](=O)[O-]	i	90	i	i	i
COC(=O)C1=C(CCc2ccccc2)NC(=O)NC1c1ccc(Br)cc1 (centres undefined)	i	nt	i	nt	i
CCN(C[C@H]1N[C@@](CC)(C(=O)OC)[C@H]2C(=O)N(Cc3ccccc3)C(=O)[C@@H]12)C(=O)c1ccccc1	nt	nt	nt	nt	i
COc1cccc(/C=N/Nc2nccnc2Cl)c1O	i	100.3	i	i	i
CC(C)=C(NC(=O)c1ccccc1)C(=O)NC(Cc1ccccc1)C(=O)O (centres undefined)	i	nt	i	nt	i
CSc1ccc(NC(=O)Nc2cccn(Cc3ccccc3F)c2=O)cc1	i	i	59	i	i
O=C(CNC(=O)[C@@H]1Cc2ccccc2CN1)Nc1ccc2c(c1)OCCO2	i	nt	i	nt	i
Cc1cc2cc(CN3C(=O)c4ccccc4C3=O)ccc2n1C	i	i	83	i	i
CN(C)c1ccc(N=c2sc3ccccc3n2C)cc1	i	98	i	i	i
SMILES	Hep lipid drop	L major viab	T cruzi inh	Redox H2O2 prof	MPTP block
CC1CCN(c2ccc(NC(=O)c3ccc([N+](=O)[O-])o3)cc2)CC1	nt	nt	72	nt	i
COc1cccc(CNCCO)c1OCc1ccccc1Cl	i	i	i	i	i
O=C1CC(=O)Nc2cc(S(=O)(=O)N3CCN(c4ccc([N+](=O)[O-])cc4)CC3)ccc2N1	i	nt	i	nt	i
Cc1ccc(NC(=S)N2CCCC(O)C2)cc1 (centres undefined)	i	i	i	i	i
Cc1nc2ccccc2c2c(N)c3ccccc3n12	i	51	i	i	i
CCC(C)NC(=S)Nc1ccc2nc(N3CCN(CC)CC3)cc(C)c2c1 (centres undefined)	i	94	i	i	i
CC(=O)c1c(C)[nH]c(C(=O)COC(=O)c2cc(S(=O)(=O)N(C)c3ccccc3)ccc2Cl)c1C	i	i	i	i	i
c1ccc2[nH]c(NCCCN3CCOCC3)nc2c1	nt	i	i	i	i
COc1ccc(Nc2nc(N3CCOCC3)nc(N3CCOCC3)n2)cc1	i	nt	i	nt	i
O=C(OCC(=O)N1CCN(C(=O)c2ccco2)CC1)c1cc(-c2ccc(Cl)c(Cl)c2Cl)nc2ccccc12	i	i	i	i	i
O=C(Nc1nc2ccccc2n1CCOc1ccccc1)c1ccco1	nt	62	i	i	i
Cc1ccc(N2C(S)=C(C#N)C(=O)NC2c2cccs2)cc1 (centres undefined)	i	61	i	i	i
COc1ccccc1CNC(=O)C(=O)NCC1CCCN1S(=O)(=O)c1cccs1 (centres undefined)	nt	nt	62.0	nt	i

High-throughput results (PubChem BioAssay)
